Our source for the Activity, IC50 and viability values is ChEMBL document CHEMBL3102713, “The cytotoxic effect of 2-acylated-1,4-naphthohydroquinones on leukemia/lymphoma cells” (Bioorg Med Chem, 2014).

Experiment [1] has as its system CCRF-CEM. The experiment is described as follows: Induction of apoptosis in human CCRF-CEM cells assessed as caspase 3 activation at 10 uM after 8 hrs by measuring late apoptotic cells using flow cytometric analysis relative to control. The experiment is classed as functional.
In experiment [2] the test system is CCRF-CEM. The experiment is described as follows: Cytotoxicity against human CCRF-CEM cells assessed as cell viability after 72 hrs by MTS assay. The format is functional, cell-based. A digest of the protocol:
(§1)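 Cells seeded at 10,000 per well in 96-well plates; leukemia/lymphoma lines in RPMI, Hs27 fibroblasts in DMEM, both with 10% heat-inactivated FBS, penicillin and streptomycin, 37 °C, 5% CO2. Exposed to doubling concentrations from 1.56 to 100 µM for 72 h, then MTS added for 4 h. Absorbance read at 490 nm, reference 650 nm, cell-free background subtracted. Viability expressed relative to 1% DMSO solvent control. Eight replicates. IC50 is the concentration giving 50% inhibition of formazan conversion versus untreated cells.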

Experiment [3] deals with CCRF-CEM. The experiment is described as follows: Cytotoxicity against human CCRF-CEM cells assessed as mitochondrial membrane depolarization at 10 uM by JC-1 red/green staining-based flow cytometry analysis. The format is functional, cell-based. The settings on record: TDE = time-dependent effect.
Experiment [4] relates to HS27. The experiment is described as follows: Cytotoxicity against human HS27 cells assessed as cell viability after 72 hrs by MTS assay. The conditions noted are these: HS27, 72 h. The format is cell-based. A digest of the protocol: as §1
Experiment [5] can be described thus: Cytotoxicity against human NALM6 cells assessed as cell viability after 72 hrs by MTS assay. The experiment is classed as functional, cell-based. The settings on record: NALM-6, 72 h. A digest of the protocol: as §1
For experiment [6], the system named is CCRF-CEM. The experiment is described as follows: Induction of apoptosis in human CCRF-CEM cells assessed as late apoptotic cells at 10 uM after 72 hrs by measuring phosphatidylserine translocation using annexin V-FITC/propidium iodide staining-based flow cytometric analysis (reference value: 0.1%). The format is functional.
Experiment [7] deals with CCRF-CEM. The experiment is described as follows: Induction of apoptosis in human CCRF-CEM cells assessed as caspase 3 activation at 10 uM after 8 hrs by measuring necrotic cells using flow cytometric analysis relative to control. The experiment is classed as functional.
The test system of experiment [8] is CCRF-CEM. The experiment is described as follows: Induction of apoptosis in human CCRF-CEM cells assessed as necrotic cells at 10 uM after 72 hrs by measuring phosphatidylserine translocation using annexin V-FITC/propidium iodide staining-based flow cytometric analysis (reference value: 0.4%). The experiment is classed as functional.
The test system of experiment [9] is CCRF-CEM. The experiment is described as follows: Cytotoxicity against human CCRF-CEM cells assessed as intact mitochondrial membrane potential at 10 uM after 6 hrs by JC-1 red/green staining-based flow cytometry analysis (reference value: 96.7%). The format is functional.
Experiment [10] concerns CCRF-CEM. The experiment is described as follows: Induction of apoptosis in human CCRF-CEM cells using fluorogenic substrate assessed as caspase 3 activation at 10 uM after 8 hrs by measuring early apoptotic cells using flow cytometric analysis (reference value: 3.9%). The format is functional.
Experiment [11] relates to CCRF-CEM. The experiment is described as follows: Induction of apoptosis in human CCRF-CEM cells assessed as early apoptotic cells at 10 uM after 72 hrs by measuring phosphatidylserine translocation using annexin V-FITC/propidium iodide staining-based flow cytometric analysis (reference value: 0.8%). The experiment is classed as functional.
Experiment [12] concerns CCRF-CEM. The experiment is described as follows: Induction of apoptosis in human CCRF-CEM cells using fluorogenic substrate assessed as caspase 3 activation at 1 uM after 8 hrs by measuring viable cells using flow cytometric analysis (reference value: 96.1%).
Experiment [13] deals with CCRF-CEM. The experiment is described as follows: Cytotoxicity against human CCRF-CEM cells assessed as mitochondrial membrane depolarization at 10 uM after 8 hrs by JC-1 red/green staining-based flow cytometry analysis (reference value: 3.3%). The experiment is classed as functional.
Experiment [14] deals with CCRF-CEM. The experiment is described as follows: Induction of apoptosis in human CCRF-CEM cells assessed as viable cells at 10 uM after 72 hrs by measuring phosphatidylserine translocation using annexin V-FITC/propidium iodide staining-based flow cytometric analysis (reference value: 98.7%). The experiment is classed as functional. The conditions noted are these: read-out: Activity.

Experiment [15] relates to Ramos. The experiment is described as follows: Cytotoxicity against human Ramos cells assessed as cell viability after 72 hrs by MTS assay. The experiment is classed as functional, cell-based. The gist of the method:
as §1

The subject of experiment [16] is CCRF-CEM. The experiment is described as follows: Cytotoxicity against human CCRF-CEM cells assessed as mitochondrial membrane depolarization at 10 uM after 6 hrs by JC-1 red/green staining-based flow cytometry analysis (reference value: 3.3%). The experiment is classed as functional.
Experiment [17] concerns Jurkat. The experiment is described as follows: Cytotoxicity against human Jurkat cells assessed as cell viability after 72 hrs by MTS assay. The format is functional, cell-based. The gist of the method: as §1
In experiment [18] the test system is CCRF-CEM. The experiment is described as follows: Cytotoxicity against human CCRF-CEM cells assessed as intact mitochondrial membrane potential at 10 uM after 8 hrs by JC-1 red/green staining-based flow cytometry analysis (reference value: 96.7%). The experiment is classed as functional.
For experiment [19], the system named is CCRF-CEM. The experiment is described as follows: Induction of apoptosis in human CCRF-CEM cells assessed as early apoptotic cells at 50 uM after 72 hrs by measuring phosphatidylserine translocation using annexin V-FITC/propidium iodide staining-based flow cytometric analysis (reference value: 0.8%). The experiment is classed as functional.
The subject of experiment [20] is CCRF-CEM. The experiment is described as follows: Induction of apoptosis in human CCRF-CEM cells assessed as late apoptotic cells at 50 uM after 72 hrs by measuring phosphatidylserine translocation using annexin V-FITC/propidium iodide staining-based flow cytometric analysis (reference value: 0.1%). The format is functional.
Experiment [21] concerns CCRF-CEM. The experiment is described as follows: Induction of apoptosis in human CCRF-CEM cells assessed as necrotic cells at 50 uM after 72 hrs by measuring phosphatidylserine translocation using annexin V-FITC/propidium iodide staining-based flow cytometric analysis (reference value: 0.4%). The experiment is classed as functional.
Experiment [22] deals with CCRF-CEM. The experiment is described as follows: Induction of apoptosis in human CCRF-CEM cells assessed as viable cells at 50 uM after 72 hrs by measuring phosphatidylserine translocation using annexin V-FITC/propidium iodide staining-based flow cytometric analysis (reference value: 98.7%). The conditions noted are these: read-out: Activity. The format is functional.

The test system of experiment [23] is CCRF-CEM. The experiment is described as follows: Cytotoxicity against human CCRF-CEM cells assessed as mitochondrial membrane depolarization at 50 uM after 8 hrs by JC-1 red/green staining-based flow cytometry analysis (reference value: 3.3%). The experiment is classed as functional.
Experiment [24] has as its system CCRF-CEM. The experiment is described as follows: Induction of apoptosis in human CCRF-CEM cells using fluorogenic substrate assessed as caspase 3 activation at 50 uM after 8 hrs by measuring viable cells using flow cytometric analysis (reference value: 93.9%). The format is functional. The gist of the method:
(§2)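 CEM cells were seeded at 50,000 per well in RPMI with 10% FBS and exposed for 8 h at 37 °C, with CCCP (50 µM) as positive control and untreated and 1% DMSO controls. Cells were labelled with NucView 488 caspase-3/7 live-cell fluorogenic substrate. Green-positive cells were counted by flow cytometry (FL1 vs FL2 dot plots), about 10,000 events per sample, in triplicate.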

Experiment [25] deals with CCRF-CEM. The experiment is described as follows: Induction of apoptosis in human CCRF-CEM cells assessed as caspase 3 activation at 50 uM after 8 hrs by measuring necrotic cells using flow cytometric analysis relative to control. The experiment is classed as functional. A digest of the protocol:
as §2

Experiment [26] has as its system CCRF-CEM. The experiment is described as follows: Induction of apoptosis in human CCRF-CEM cells using fluorogenic substrate assessed as caspase 3 activation at 50 uM after 8 hrs by measuring early apoptotic cells using flow cytometric analysis (reference value: 6.1%). The format is functional. A digest of the protocol:
as §2

In experiment [27] the test system is CCRF-CEM. The experiment is described as follows: Induction of apoptosis in human CCRF-CEM cells using fluorogenic substrate assessed as caspase 3 activation at 50 uM after 8 hrs by measuring late apoptotic cells using flow cytometric analysis relative to control. The format is functional. A digest of the protocol: as §2
Experiment [28] relates to CCRF-CEM. The experiment is described as follows: Cytotoxicity against human CCRF-CEM cells assessed as intact mitochondrial membrane potential at 50 uM after 8 hrs by JC-1 red/green staining-based flow cytometry analysis (reference value: 96.7%). The experiment is classed as functional.

Consider `CCCCCCCCCCCC(=O)c1cc(O)c2ccccc2c1O`, for which the Activity in experiment [1] was 0%; in experiment [3], “tde”; in experiment [6], 3.7%; in experiment [7], 0%; in experiment [8], 3%; in experiment [9], 63.2%. Moreover, the Activity in experiment [10] came out at 35.2%; in experiment [11], 92.8%; in [12], 64.8%; in experiment [13], 62.3%; in experiment [16], 36.8%; in [18], 37.7%. Moreover, the IC50 in [2] worked out at 5.99 µM; in [4], 43.8 µM; in experiment [5] it was 5.8 µM; in experiment [15] it was 0.98 µM; in experiment [17], 6.56 µM. The viability at 10 µM in experiment [14] turned out to be 0.5%.

For the compound `CCC(=O)c1cc(O)c2ccccc2c1O`, the IC50 in [2] worked out at 3.95 µM; in [4] it was 18 µM; in [5] it was 2.02 µM; in experiment [15], 2.49 µM; in experiment [17], 4.54 µM.

For `C/C=C/C(=O)c1cc(O)c2ccccc2c1O`, the Activity is on record as 1.3% in experiment [19], 0.4% in [20] and 19.8% in experiment [21]. Moreover, the half-inhibitory concentration (IC50) in experiment [2] stood at 3.19 µM; in [4] it was 37.1 µM; in experiment [5], 4.63 µM; in [15], 4.25 µM; in [17], 6.24 µM. Also, the viability at 50 µM in [22] was determined as 78.6%.

As for `N#CC(C#N)=NNc1cccc(Cl)c1` [CARBONYL CYANIDE M-CHLOROPHENYLHYDRAZONE], the Activity in experiment [23] was 100%; in [24], 66.3%; in experiment [25], 0%; in experiment [26], 32.6%; in experiment [27], 1.1%; in experiment [28] it was 0%.

As for `CC(=O)c1cc(O)c2ccccc2c1O`, the half-maximal inhibitory concentration (IC50) amounted to 5.24 µM in experiment [2]; 9.87 µM in experiment [4]; 5.09 µM in experiment [5]; 0.75 µM in experiment [15]; 5.6 µM in experiment [17].

Turning to `COc1ccc(C(=O)c2cc(O)c3ccccc3c2O)cc1`, the half-maximal inhibitory concentration (IC50) in experiment [2] was 0.01 µM; in [4], 4.97 µM; in experiment [5], 0.88 µM; in [15], 0.66 µM; in experiment [17], 2.78 µM.

As to `O=C(c1ccccc1)c1cc(O)c2ccccc2c1O`, the IC50 in [2] was determined as 5.44 µM; in experiment [4] it was 8.3 µM; in [5], 2.58 µM; in [15], 4.13 µM; in experiment [17] it was 6.35 µM.

On to `Cc1ccc(C(=O)c2cc(O)c3ccccc3c2O)cc1`, for which the concentration for half-maximal inhibition (IC50) in [2] is 0.74 µM; in experiment [4], 4.37 µM; in [5], 2.41 µM; in experiment [15] it was 0.52 µM; in experiment [17], 3.35 µM.
